Screens as filed in PubChem.
The list is not random: actives were taken first. Their share in the collection is about 3.8%.
RAM network inh: inhibitors of the yeast RAM network, primary screen, dse1pr::URA3 reporter, 5-FOA selection. AID 868, 2007. inhibition, % at 50 µM. hit rate 1.8% among 190,000. S. cerevisiae dse1pr::URA3 reporter, 5-FOA growth OD615, 2 d; analog-sensitive cbk1-as2 kinase mutant strain;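 active = inhibition above a set limit, 3 SD over mean compound inhibition, cut at about 8.4% in these data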;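 also: inhibition rescues growth on 5-FOA so higher OD means more RAM inhibition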
NPY2 pot ag: NPY-Y2 potentiators or agonists, primary screen, cell-based; cells expressing NPY-Y2, potentiator/agonist read-out; activation, % at 3.6 µM; hit rate 0.45% among 220,000; in the data active = activation above about 27%;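 also: cells stimulated with NPY near EC25 plus isoproterenol at EC100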
Target sequence (P49146 whole entry, looked up): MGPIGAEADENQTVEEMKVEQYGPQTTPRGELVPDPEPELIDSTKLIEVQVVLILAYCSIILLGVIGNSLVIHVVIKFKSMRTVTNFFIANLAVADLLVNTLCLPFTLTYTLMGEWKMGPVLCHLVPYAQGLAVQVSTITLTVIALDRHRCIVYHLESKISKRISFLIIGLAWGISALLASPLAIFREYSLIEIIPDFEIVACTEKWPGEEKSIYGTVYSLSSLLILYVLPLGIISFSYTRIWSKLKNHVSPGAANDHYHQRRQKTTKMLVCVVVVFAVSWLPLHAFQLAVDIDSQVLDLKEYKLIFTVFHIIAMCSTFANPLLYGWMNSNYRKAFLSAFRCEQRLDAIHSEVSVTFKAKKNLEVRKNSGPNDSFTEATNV
NPY1 pot ag: NPY-Y1 receptor potentiators or agonists, primary screen, cell-based. NPY-Y1 expressing cells, potentiator/agonist activation. AID 1304, 2008. activation, % at 3.6 µM. Neuropeptide Y receptor type 1 (Homo sapiens), P25929. hit rate 0.37% among 220,000; in the data active = activation above about 33%, passing the limit was not always enough;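 also: cells stimulated with NPY at EC10 then isoproterenol at EC100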
Insulin prom inh: inhibitors of insulin promoter-driven GFP, primary screen, imaging, TRM-6 cells, eGFP reporter, cell count; reporter expression induced with tamoxifen; inhibition, % at 2 µM; hit rate 0.9% among 130,000; AID 1273, 2008;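 active = inhibition above the mean plus 3 SD, with well images judged a real hit on visual review, cut at about 60% in these data, passing the limit was not always enough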
NPY Y1 blocker: NPY-Y1 receptor antagonists, primary screen, cell-based | AID 1040, 2008 | HEK293-CNG Y1 cells, membrane potential fluorescence; NPY at EC95, then isoproterenol | Neuropeptide Y receptor type 1 (Homo sapiens), P25929 | inhibition, % at 3.6 µM | hit rate 1% among 200,000;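 active = inhibition above the campaign mean inhibition of all tested compounds plus 3 SD, cut at about 20% in these data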
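Material: Y1- and CNG-channel-expressing HEK293 cells / Probe or stimulus: NPY 25 nM then isoproterenol 1 µM plus Ro 20-1724 25 µM / Doses: 3.6 µM single dose, DMSO 0.4% / Schedule: compound incubation 1 h at room temperature, readout 45 min post-stimulation / Signal: membrane potential fluorescence / Benchmarks: isoproterenol-only wells as full block versus NPY-plus-isoproterenol wells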
NPY-Y1 confirm: NPY-Y1 potentiators or agonists, confirmation, cell-based. shares compounds with NPY1 pot ag. cell-based NPY-Y1 potentiator/agonist assay. activation, % at 3.6 µM. hit rate 20% among 280. AID 1546, 2009;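 also: cells challenged with NPY at its EC10 plus isoproterenol stimulus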
NPY-Y2 counter: NPY-Y2 potentiators or agonists, counter-screen for NPY-Y1 potentiator project, cell-based, fluorescence | shares compounds with NPY1 pot ag | HEK293-CNG cells, membrane-potential fluorescence (FLIPR), 1536-well | activation, % at 3.6 µM | hit rate 20% among 280 | AID 1649, 2009; in the data active = activation above about 33%
NPY-Y1 ag: NPY-Y1 direct agonists without NPY, confirmation, counter-screen for NPY-Y1 potentiator project, cell-based, fluorescence; shares compounds with NPY1 pot ag; HEK293 Y1-CNGC, membrane potential fluorescence, agonist mode; activation, % at 3.6 µM; hit rate 50% among 280; AID 1697, 2009;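 active = percent activation above the mean of DMSO-only control wells plus 3 SD of those wells, cut at about 18% in these data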;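 also: cells challenged with isoproterenol plus Ro 20-1724 with no NPY in test wells; Y1 agonism lowers isoproterenol-driven cAMP and reduces probe fluorescence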
NPY-Y2 agonist: NPY-Y2 direct agonists without NPY, counter-screen for NPY-Y1 potentiator project, cell-based, fluorescence. activation, % at 3.6 µM. AID 1698, 2009. hit rate 67% among 280. shares compounds with NPY1 pot ag. HEK293 Y2-CNGC, membrane potential fluorescence, agonist mode;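 active = activation above the solvent-only control wells' mean plus 3 SD, cut at about 11% in these data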;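 also: agonism lowers cAMP so well fluorescence drops in active wells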
CNGC counter: CNGC cAMP sensor activity inhibitors, counter-screen for NPY-Y1 potentiator/agonist project, cell-based, HEK293-CNG parental, membrane potential fluorescence, Y1 set; isoproterenol cAMP; shares compounds with NPY1 pot ag; hit rate 42% among 280; inhibition, % at 3.6 µM;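 active = inhibition above the mean of stimulated solvent-only control wells plus 3 SD, cut at about 22% in these data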
NPY-Y2 pot conf: NPY-Y2 potentiators or agonists, confirmation, cell-based; shares compounds with NPY2 pot ag; cell-based NPY-Y2 potentiator/agonist assay; activation, % at 3.6 µM; hit rate 20% among 450; AID 1539, 2009; in the data active = activation above about 33%
NPY-Y1 counter: NPY-Y1 potentiators or agonists, counter-screen for NPY-Y2 potentiator project, cell-based, fluorescence. shares compounds with NPY2 pot ag. Y1 HEK293-CNG cells, membrane potential fluorescence. activation, % at 3.6 µM. hit rate 20% among 450. AID 1651, 2009;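 also: cells stimulated with submaximal NPY then isoproterenol with phosphodiesterase inhibitor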
NPY-Y1 ag 2: NPY-Y1 direct agonists, selectivity assay for NPY-Y2 potentiator project, cell-based, fluorescence; shares compounds with NPY2 pot ag; HEK293 Y1-CNGC, membrane potential fluorescence, agonism; activation, % at 3.6 µM; hit rate 37% among 450;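 active = activation above the mean of DMSO-only control wells plus 3 SD, cut at about 18% in these data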;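 also: cells stimulated with 1 µM isoproterenol plus the PDE inhibitor Ro 20-1724; Y1 agonists lower the membrane potential dye signal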
CNGC inhibitor: CNGC cAMP sensor activity inhibitors, counter-screen for NPY-Y2 potentiator project, cell-based, HEK293-CNG parental, membrane potential fluorescence; shares compounds with NPY2 pot ag; isoproterenol cAMP; inhibition, % at 3.6 µM; hit rate 32% among 450; AID 1703, 2009;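 active = inhibition above the control-well mean plus 3 SD of those wells, cut at about 22% in these data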
Y2 agonist ctr: NPY-Y2 direct agonists, counter-screen for NPY-Y2 potentiator project, cell-based, fluorescence | activation, % at 3.6 µM | hit rate 56% among 450 | HEK293 Y2/CNGC cells, membrane potential fluorescence, agonist mode | shares compounds with NPY2 pot ag;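 active = activation above the mean of solvent-only control wells plus 3 SD, cut at about 10% in these data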;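 also: cells stimulated by isoproterenol with no NPY added so direct agonism is tested; agonism lowers probe fluorescence through less cAMP and CNG channel opening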
Each line names hits and unclear results; the compound was inactive in the other large screens (follow-up assays come after a bar, where shown). Rule as the data show it, unless noted: active = activation above about 45%; inactive = the rest.

Cc1cc(C)n(-c2ccc(NN=C(C#N)C#N)cc2)n1	NPY2 pot ag 42 (no result: RAM network inh, Insulin prom inh, NPY Y1 blocker) | NPY-Y2 pot conf inactive | NPY-Y1 counter inactive | NPY-Y1 ag 2 inactive | CNGC inhibitor inactive | Y2 agonist ctr inactive
CC(C)(C)c1cc([N+](=O)[O-])cc(C(C)(C)C)c1O	NPY2 pot ag 45 | NPY-Y2 pot conf inactive | NPY-Y1 counter inactive | NPY-Y1 ag 2 inactive | CNGC inhibitor inactive | Y2 agonist ctr inactive
CN1CCN(c2ccc([N+](=O)[O-])cc2Cl)CC1	none (no result: Insulin prom inh)
CN1CCN(c2ncc(C=O)s2)CC1	none (no result: Insulin prom inh)
CC(CCc1ccccc1)NCCC#N (configuration not stated)	NPY1 pot ag 56 (no result: RAM network inh, Insulin prom inh, NPY Y1 blocker) | NPY-Y1 confirm inactive | NPY-Y2 counter inactive | NPY-Y1 ag inactive | NPY-Y2 agonist inactive | CNGC counter inactive
